Compound activity as filed in PubChem BioAssay.
Shown are actives, neighbours in structure and some others; about 5.1% of the full set was active somewhere.
NF-kB neuron act = compounds increasing NF-kB expression in human neuronal cells. 1.6% of 190,000 active. fold change at 12.5 µM. NF-kB reporter expression; active compounds read high. AID 1239; in the data active means fold change above about 3.3
STAT1 blocker = STAT1 signaling inhibition. 0.35% of 200,000 active. inhibition, % at 5.5 µM. NIH 3T3 STAT1-luciferase reporter, IFN-gamma, luminescence;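 active means inhibition above a set limit, the mean inhibition across all tested compounds plus 3 SD, cut at about 34% in these data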;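 further: 0% = IFN-gamma with DMSO and 100% = IFN-gamma with 300 µM nifuroxazide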
STAT3 blocker = STAT3 signaling inhibition | U3A cells, IL-6 STAT3-luciferase reporter, luminescence; host cell line lacks STAT1 | inhibition, % at 5.5 µM | 0.89% of 190,000 active | AID 862;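 active means inhibition above the mean inhibition across all screened compounds plus 3 SD, cut at about 44% in these data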;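 further: 0% = DMSO only wells and 100% = 100 µM nifuroxazide control wells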
APP 5'UTR act = activates APP 5'UTR luciferase reporter; SH-SY5Y APP 5'UTR luciferase reporter, luminescence; zero percent = DMSO vehicle wells; activation, % at 2 µM; 1% of 190,000 active;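 active means activation above a set limit, based on mean plus 3 SD of controls, cut at about 140% in these data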
STAT1 act = STAT1 signaling activation; NIH 3T3 STAT1-luciferase reporter, IFN-gamma, luminescence; 100% = IFN-gamma alone, no compound; activation (% of control), % at 5.5 µM; 2.6% of 200,000 active;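 active means activation above the screen-wide mean activation plus 3 SD, cut at about 130% in these data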;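 further: raw ratio to IFN-gamma control signal so 100% means no change and 0% no light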
STAT3 act = STAT3 signaling activation. U3A cells, IL-6 STAT3-luciferase reporter, luminescence; 100% = signal with IL-6 EC80 alone. activation (% of control), % at 5.6 µM. AID 871. 0.91% of 190,000 active;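 active means activation above the screen-wide mean of compound activation plus 3 SD, cut at about 130% in these data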;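 further: 0% = background luminescence of wells with medium and substrate only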
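Test system: STAT3-luciferase reporter U3A cells; Detection: reporter luminescence signal; Times: 1 h compound pre-exposure, 6 h IL-6 stimulation, 37 °C; Benchmarks: IL-6-only high control; Also added: IL-6 stimulus at 33 ng/mL final.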
* = called active by the depositor; . = no result given.

SMILES	NF-kB neuron act	STAT1 blocker	STAT3 blocker	APP 5'UTR act	STAT1 act	STAT3 act
Cc1c(C(=O)Nc2ccncc2)oc2ccccc12	1	-9	26	27	109	81
Cc1ccc(Nc2ncnc3nc[nH]c23)cc1Cl	3.3*	-11	4	98	110	104
COc1ccc(C(=O)Nc2sc(C)c(C)c2CN2CC(C)OC(C)C2)cc1 (configuration not stated)	1.5	-22	-4	11	120	105
Cc1cc(NC(=O)c2ccc(-c3ccc(F)c(Cl)c3)o2)no1	1.3	-25	25	34	122	85
O=c1oc2ccccc2cc1NCc1ccccc1O	3.6*	-3	-2	80	102	106
FC(F)c1nnc2c(Cl)cc(C(F)(F)F)cn12	1.2	3	5	6	95	105
CCc1c(C)sc(NC(=O)C2CC2c2ccccc2)c1C(N)=O (configuration not stated)	1.5	-8	-33	4	107	134*
CCN(C)c1ccc(/C=N\n2nnnc2N)cc1	2.4	-44	8	42	141*	98
C/C(=N\Nc1ccc([N+](=O)[O-])cc1)c1ccco1	2.7	-63	4	53	156*	99
N=c1oc2ccccc2cc1-c1nc(-c2ccc(Cl)cc2)cs1	1.2	1	-8	0	99	110
COc1ncnc2c1oc1ccccc12	3.3*	-52	-13	100	146*	113
Cc1ccc(C(=O)/C=C/NCc2ccc(F)cc2)cc1	1.4	-23	3	0	120	97
O=C(/C=C/c1c(F)cccc1Cl)Nc1nc2ccccc2[nH]1	1.4	-34	1	115	130*	101
O=C(CCN1C(=O)c2ccccc2C1=O)Nc1nc2ccccc2s1	1.6	-14	-10	.	113	109
COC(=O)c1ccc(NC(=O)Cn2nnc3ccccc32)cc1	2.5	-37	2	63	134*	103
CC(=O)NC(c1ccc(Cl)cc1)c1c(O)ccc2ccc(O)cc12 (configuration not stated)	0.67	-33	-11	-19	130*	110
COc1ccc2sc(NC(C)=O)nc2c1	2.4	-39	11	103	136*	92
Cc1nc(N2CCCCC2)c2c(-c3cccs3)csc2n1	7.8*	7	-7	-6	92	108
COc1ccccc1OCc1ccc(C(=O)Nc2ccc(Cl)cn2)o1	1.3	-12	6	-3	109	97
CCc1ccc(NC(=O)CN2CCc3ccccc3C2)cc1	0.86	-1	-11	9	101	110
COC(=O)c1c(-c2ccncc2)csc1NC(=O)c1ccoc1C	2.5	-37	10	29	136*	93
O=C(NC1CC1)c1ccc2c(c1)C1C3CCC(C3)C1C(c1ccccc1)N2 (configuration not stated)	1.1	9	8	-35	92	93
COc1cccc(/C=N\NC(=O)Cn2nnc3ccccc32)c1O	3.3*	-8	-8	0	105	108
Cc1cc(NC(=O)CSc2nc3c(cc2C#N)CCCC3)no1	2.4	-43	10	207*	138*	95
O=c1c2ccccc2ncn1CCCOc1ccccc1[N+](=O)[O-]	2.1	-32	-1	91	129*	101
SMILES	NF-kB neuron act	STAT1 blocker	STAT3 blocker	APP 5'UTR act	STAT1 act	STAT3 act
Cc1nnc2n(c1=O)N=C(c1ccc(Cl)cc1)CS2	2.9	-36	-20	112	132*	114
CS(=O)(=O)N(CC(=O)N1CCN(c2ccccc2)CC1)c1ccccc1Cl	.	2	10	-9	98	95
COc1ccc2c(c1)c1nnc(SCC(=O)N3C(C)CCCC3C)nc1n2C (configuration not stated)	0.43	-5	8	7	105	95
C/C(=N/OCc1ccc(Br)cc1)c1ccccn1	4*	-40	12	197*	138*	90
COc1ccc(OCC(=O)Nc2nc3ccccc3[nH]2)cc1	2.2	-7	5	50	106	99
O=C(COC(=O)c1ccc(Br)o1)Nc1ccc(S(=O)(=O)N2CCCC2)cc1	1.2	-3	-2	-6	103	104
Cc1cc(N/N=C/c2ccncc2)nc2ccccc12	0.93	-51	11	98	147*	99
Cc1cccc2nc(CSc3ccc(Cl)cc3)cn12	.	-34	16	102	132*	91
Cc1c(-c2ccn[nH]2)cc(NC(=O)c2ccc(Cl)cc2)c(=O)n1N	1.1	-1	12	7	102	91
N/C(=N\OC(=O)c1ccc2ccccc2c1)c1ccccn1	4.3*	71*	76*	158*	34	39
Cc1ccc(/C=N/NC(=O)c2nn(C)cc2Cl)cc1	2.1	-33	10	42	129*	94
Cc1cccc(Nc2ncc3c(n2)CC(C)CC3=O)c1 (configuration not stated)	2.4	-38	14	34	135*	91
CCOC(=O)c1sc(NC(=O)c2ccc(Cl)s2)cc1C	2.1	-35	8	76	132*	101
COCc1nnc(NC(=O)c2cc(OC)c(OC)cc2[N+](=O)[O-])s1	1.5	2	-3	0	99	101
Nc1sc(-c2ccccc2)c(Cc2ccccc2)c1C(=O)O	1.1	2	7	35	98	98
COC(=O)c1ccc(NC(=O)C2CCCO2)cc1 (configuration not stated)	1.6	0	23	11	100	88
CN(C(=O)Nc1ccc(Cl)c(Cl)c1)c1ccccc1C(=O)O	1.1	0	6	-9	102	93
O=c1c2ccccc2nnn1COc1ccc(Cl)cc1Br	1.1	-36	10	80	133*	94
CN1CCC(N(C)C(=S)NCCc2ccccc2)CC1	0.89	-9	2	4	107	100
CCOc1ccc(/C=C/C(=O)c2ccccc2)cc1OC	0.96	-22	-26	144*	119	119
Cc1ccc2sc(-c3ccc(NC(=O)CCN4C(=O)c5ccccc5C4=O)cc3)nc2c1	2.7	-55	-3	162*	150*	102
CCOC(=O)N1CCC(N2CCCC(CO)(Cc3cccc(Cl)c3)C2)CC1 (configuration not stated)	0.96	-6	-7	-18	104	110
CC(C)OC(=O)CSc1nc2c(cc1C#N)CCCCC2	1.4	-9	12	93	106	92
COc1ccc(-c2nnc(-c3ccc(OCC(C)C)cc3)o2)cc1	1.5	10	9	-12	91	96
CS(=O)(=O)N1N=C(c2cccs2)CC1c1ccccc1O (configuration not stated)	0.81	-2	0	19	100	102
Cc1ccc(S(=O)(=O)N(Cc2ccc(Cl)cc2)c2ccccc2C(=O)NCc2ccco2)cc1	0.65	-2	-2	1	101	107
CS/C(N)=N/N=C/c1ccc([N+](=O)[O-])cc1	1.9	-35	-4	41	131*	104
